Data: ChEMBL document CHEMBL1144682, “Glycosyl and polyalcoholic prodrugs of lonidamine” (Bioorg Med Chem Lett, 2008)
Values after ≈ are worked out from the molar mass of the structure shown. Active and inactive are the calls of the source. No cut-off for these calls is given here.

Experiments:
[1] = Solubility in water; type: physicochemical; conditions: for solubility: water
[2] = Partition coefficient, log P of the compound; type: physicochemical; conditions: octanol/water
PC-3 = assay: Growth inhibition of human PC3 cells by SRB assay; type: functional
Procedure, shortened: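 Human PC-3 prostate cancer cells tested by sulforhodamine B assay following the NCI protocol. Concentrations went up to 100 μM, and GI50 was derived.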

[3] = Cytotoxicity against human SKOV cells at 300 uM after 12 hrs; type: functional
Procedure, shortened: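 SK-OV ovarian carcinoma cells treated for 12 h at 50, 150 or 300 μM drug with 0.01% DMSO present. Cell viability read out as % inhibition.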

[4] = Cell cycle arrest in human SKOV cells assessed as decrease in S phase accumulation at 50 uM after 12 hrs by flow cytometry; type: functional, cell-based
Procedure, shortened: (§1)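 SK-OV ovarian carcinoma cells exposed for 12 h to drug at 50 or 150 μM with 0.01% DMSO present. Cells stained with propidium iodide and analysed by flow cytometry for G1, S and G2 distribution. Values are means ± SEM of three independent experiments.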

[5] = Cell cycle arrest in human SKOV cells assessed as decrease in S phase accumulation at 150 uM after 12 hrs by flow cytometry; type: functional, cell-based; procedure, shortened: as §1
[6] = Cell cycle arrest in human SKOV cells assessed as accumulation at G1 phase at 150 uM after 12 hrs by flow cytometry; type: functional, cell-based; procedure, shortened: as §1
[7] = Chemical stability assessed as half life of hydrolysis at pH 1.3; type: physicochemical; conditions: buffer
Procedure, shortened: (§2)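 Non-enzymatic chemical hydrolysis of the prodrugs in buffer at pH 1.3 (simulated gastric conditions) and in phosphate buffer at pH 7.4, at 37 °C. Followed for up to 120 h. First-order kinetic plots gave Kobs and t1/2. Values are means of three experiments with SEM.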

[8] = Chemical stability assessed as half life of hydrolysis at pH 7.4; type: physicochemical; conditions: buffer; procedure, shortened: as §2
[9] = Stability in rat plasma assessed as half life of hydrolysis; type: ADME, cell-free
Procedure, shortened: (§3)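 Enzymatic hydrolysis in 80% rat plasma or 80% human plasma at 37 °C. t1/2 taken from first-order kinetic plots. Values are means of three experiments with SEM.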

[10] = Stability in human plasma assessed as half life of hydrolysis; type: ADME, cell-free; procedure, shortened: as §3

| Structure (SMILES) | solubility [1] | logP [2] | half-life [7] | half-life [8] | half-life [9] | half-life [10] | other results |
| --- | --- | --- | --- | --- | --- | --- | --- |
| O=C(OC[C@@H](O)[C@H](O)CO)c1nn(Cc2cc(Cl)cc(Cl)c2)c2ccccc12 | 1.2 µg/mL (≈ 2.82 µM) | 3.04 | – | – | – | – | – |
| O=C(OCC(O)CO)c1nn(Cc2cc(Cl)cc(Cl)c2)c2ccccc12 (stereo not given) | 0.51 µg/mL (≈ 1.29 µM) | 3.96 | – | – | – | – | – |
| O=C(OC[C@H]1O[C@@H](O)[C@H](O)[C@H]1O)c1nn(Cc2cc(Cl)cc(Cl)c2)c2ccccc12 | 1.3 µg/mL (≈ 2.87 µM) | 3.4 | – | – | – | – | – |
| O=C(OC[C@@H](O)[C@H](O)COC(=O)c1nn(Cc2cc(Cl)cc(Cl)c2)c2ccccc12)c1nn(Cc2cc(Cl)cc(Cl)c2)c2ccccc12 | – | – | – | – | – | – | Activity ([1]; buffer): Not Active |
| O=C(O)c1nn(Cc2ccc(Cl)cc2Cl)c2ccccc12 [LONIDAMINE] | 17 µg/mL (≈ 52.9 µM) | 1.3 | – | – | – | – | Activity (PC-3): inactive |
| O=C(OC[C@H]1OC(O)[C@H](O)[C@@H](O)[C@H]1O)c1nn(Cc2cc(Cl)cc(Cl)c2)c2ccccc12 (stereo not given in full) | 84.3 µg/mL (≈ 174 µM) | 2.54 | > 120 h | 114 h | 0.995 h | 2.06 h | GI50 (PC-3): 3.16 µM; inhibition at 300 µM [3]: 60%; Activity [4]: Active; Activity [5]: Active; Activity [6]: Active |
| O=C(O[C@@H]1[C@@H](O)[C@H](O)O[C@H](CO)[C@H]1O)c1nn(Cc2cc(Cl)cc(Cl)c2)c2ccccc12 | 118 µg/mL (≈ 245 µM) | 2.19 | > 120 h | 44.1 h | 0.534 h | 0.711 h | – |
| O=C(O[C@@H]([C@H](O)[C@H](O)CO)[C@H](O)CO)c1nn(Cc2cc(Cl)cc(Cl)c2)c2ccccc12 | 137 µg/mL (≈ 283 µM) | 2.55 | > 120 h | 80.7 h | 2.17 h | 6 h | GI50 (PC-3): 3.16 µM; inhibition at 300 µM [3]: 30% |
